The source of these data is the array DNA melting data of Ke et al. (doi:10.1101/2024.01.08.574731).

The nature of series [1]: melting temperature; fluorescence melt of hairpins on a sequencing array, two-state fit, raised by 9.35 °C to match UV melts. The settings on record: sodium 0.088 M. In outline:
(§1)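 Library hairpins on a sequenced MiSeq flow cell carried annealed Cy3 and quencher oligos, and their Cy3 fluorescence was imaged in 50 mM Na-HEPES pH 8.0 with 25 mM NaCl, in 2.5 °C steps up to 60 °C. Signals were normalised to Cy3 before quenching and to control constructs. Melting temperature and folding enthalpy were obtained from bootstrapped two-state fits, combined by inverse-variance weighting across four replicates, and the fitted temperatures were then raised by 9.35 °C to match UV melts.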

Series [2] can be described thus: folding enthalpy; higher = less favourable; fluorescence melt of hairpins on a sequencing array, two-state fit. To be noted: sodium 0.088 M. In outline:
as §1

CGAGTCGGAAACGATCG (((.(((....)))))): the Tm in series [1] stood at 40.8 °C. Further, the folding enthalpy in series [2] was -27.4 kcal/mol.

Take CGATAACGGAAACGTTCG (((..(((....)))))): the Tm in series [1] was 35.6 °C. For the same sequence, the folding enthalpy in series [2] was -16.1 kcal/mol.

In the case of CGATCGGAAACGAAATCG ((((((....)))..))), the Tm in series [1] was found to be 33.9 °C. The folding enthalpy in series [2] is -22.2 kcal/mol.

As to CGATCGGAAACGAATCG ((((((....))).))), the Tm in series [1] turned out to be 46 °C. Moreover, in series [2], the folding enthalpy is -34.7 kcal/mol.

For CGATCGGAAACGAGATCG ((((((....)))..))), in series [1], the Tm worked out at 42.5 °C. For the same sequence, the folding enthalpy in series [2] was -28.4 kcal/mol.

In the case of CGATCGGAAACGATATCG ((((((....)))..))), the Tm in series [1] came out at 35.5 °C. Also, the folding enthalpy in series [2] was -18.4 kcal/mol.

On to CGATCGGAAACGATTCG ((((((....))).))), for which the Tm in series [1] was found to be 43.7 °C. In series [2], the folding enthalpy was -24.9 kcal/mol.

With CGATCGGAAACGATTTCG ((((((....)))..))), the Tm in series [1] is 30.2 °C. Moreover, the folding enthalpy in series [2] is -20.4 kcal/mol.

In the case of CGATGCGGAAACGCGTCG (((.(((....))).))), in series [1], the Tm came out at 62.1 °C. Further, the folding enthalpy in series [2] is -47.4 kcal/mol.

With CGATGGAAACATCG (((((....))))), the Tm in series [1] stood at 52.6 °C. In series [2], the folding enthalpy is -23.9 kcal/mol.

Consider CGATTCCGGAAACGGTCG (((..(((....)))))), for which, in series [1], the Tm was 36.2 °C. In series [2], the folding enthalpy is -27.7 kcal/mol.

Consider CGATTCGGAAACGACTCG (((.(((....))).))), for which the Tm in series [1] came out at 42.6 °C. Besides, the folding enthalpy in series [2] is -37.8 kcal/mol.

Turning to CGATTGCGGAAACGCTCG (((..(((....)))))), the Tm in series [1] is 33.5 °C. In addition, in series [2], the folding enthalpy is -15.9 kcal/mol.

Take CGATTTCGGAAACGATCG (((..(((....)))))): in series [1], the Tm worked out at 29.6 °C. The folding enthalpy in series [2] is -9.46 kcal/mol.

As to CGCACCCGGAAACGGGCG (((..(((....)))))), the Tm in series [1] is 46.1 °C. In series [2], the folding enthalpy is -12 kcal/mol.

On to CGCACCGGAAACGGGCG (((.(((....)))))), for which the Tm in series [1] was 55.7 °C. In series [2], the folding enthalpy is -25.2 kcal/mol.

For CGCACGGAAACGTCAGCG ((((((....)))..))), the Tm in series [1] is 42.7 °C. Further, in series [2], the folding enthalpy is -26.4 kcal/mol.

Take CGCACGGAAACGTCTGCG ((((((....)))..))): in series [1], the Tm worked out at 42.6 °C. For the same sequence, the folding enthalpy in series [2] was -23.8 kcal/mol.

Regarding CGCACGGAAACGTGAGCG ((((((....)))..))), in series [1], the Tm amounted to 50.5 °C. Besides, the folding enthalpy in series [2] was -14.8 kcal/mol.

As for CGCACGGAAACGTGGGCG ((((((....)))..))), the Tm in series [1] was 56.3 °C. In addition, the folding enthalpy in series [2] was -12.8 kcal/mol.

On to CGCACGGAAACGTTCGCG ((((((....)))..))), for which the Tm in series [1] was 41.1 °C. For the same sequence, the folding enthalpy in series [2] was -22.7 kcal/mol.

For CGCACGGAAACGTTTGCG ((((((....)))..))), in series [1], the Tm came to 44.1 °C. Also, the folding enthalpy in series [2] is -29.5 kcal/mol.

For CGCAGACGGAAACGTGCG (((..(((....)))))), the Tm in series [1] amounted to 49.3 °C. Also, in series [2], the folding enthalpy is -22.6 kcal/mol.

Take CGCATCCGGAAACGGGCG (((..(((....)))))): in series [1], the Tm is 46.9 °C. In addition, the folding enthalpy in series [2] is -26.7 kcal/mol.

Consider CGCATCGGAAACGAGGCG (((.(((....))).))), for which, in series [1], the Tm was 61.4 °C. Moreover, the folding enthalpy in series [2] was -44.1 kcal/mol.

For the sequence CGCATTCGGAAACGAGCG (((..(((....)))))), the Tm in series [1] worked out at 36.9 °C. Moreover, the folding enthalpy in series [2] is -25.9 kcal/mol.

In the case of CGCCCGGAAACGGAAGCG ((((((....)))..))), the Tm in series [1] was 49.3 °C. Moreover, the folding enthalpy in series [2] was -30.8 kcal/mol.

CGCCCGGAAACGGGTGCG ((((((....)))..))): the Tm in series [1] is 57.5 °C. Moreover, the folding enthalpy in series [2] was -10.7 kcal/mol.

In the case of CGCCCGGAAACGGTAGCG ((((((....)))..))), the Tm in series [1] was 50.9 °C. Moreover, the folding enthalpy in series [2] was -30.4 kcal/mol.

For CGCCCGGAAACGGTCGCG ((((((....)))..))), the Tm in series [1] came to 50.1 °C. In addition, in series [2], the folding enthalpy was -21.2 kcal/mol.

Regarding CGCCCTCGGAAACGAGCG (((..(((....)))))), the Tm in series [1] is 34.5 °C. For the same sequence, in series [2], the folding enthalpy was -12.2 kcal/mol.

Regarding CGCCGCGGAAACGCGCG (((.(((....)))))), the Tm in series [1] stood at 66.6 °C. Besides, the folding enthalpy in series [2] was -16.6 kcal/mol.

On to CGCCGTCGGAAACGAGCG (((..(((....)))))), for which, in series [1], the Tm stood at 50.3 °C. In series [2], the folding enthalpy is -28.4 kcal/mol.

CGCGCGGAAACGCATGCG ((((((....)))..))): the Tm in series [1] amounted to 52.9 °C. Besides, in series [2], the folding enthalpy was -32.8 kcal/mol.

In the case of CGCGCGGAAACGCCAGCG ((((((....)))..))), in series [1], the Tm worked out at 53.9 °C. In series [2], the folding enthalpy is -23 kcal/mol.

Take CGCGCGGAAACGCCCGCG ((((((....)))..))): the Tm in series [1] came out at 54.7 °C. In series [2], the folding enthalpy is -29.7 kcal/mol.

For CGCGCGGAAACGCTCGCG ((((((....)))..))), in series [1], the Tm turned out to be 52.5 °C. Moreover, in series [2], the folding enthalpy is -23.4 kcal/mol.
